For assay [1], the system named is A2780. Nature of the assay: Inhibitory concentration in vitro for cytotoxic activity against A 2780 human ovarian carcinoma cells. Format: functional, cell-based. The method in brief:
(§1)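 MTT assay in 96-well plates, seeding 400–1000 cells/well. Cells recover 24 h, then drug in medium is added, three wells per dose. Incubate 5 days at 37 °C in 5% CO₂. Add MTT (3 mg/mL) for 3 h, dissolve formazan in DMSO, read at 540 nm minus 620 nm. Percent growth inhibition per dose comes from duplicate experiments, reported as mean and SD; IC50 is derived from these.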

Assay [2] deals with Escherichia coli. Nature of the assay: Antimicrobial activity against Escherichia coli after 96h incubation. Format: functional. The method in brief:
(§2)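 Agar diffusion on cellulose disks loaded with 200 µg compound each. Bacteria read after 96 h, yeasts after 48 h. Activity is recorded as the radius in mm, or percent, of the inhibition zone. Squalestatin S1 (200 µg/disk) served as control in the yeast assay.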

The test system of assay [3] is Staphylococcus aureus. Briefly: Antimicrobial activity against Staphylococcus aureus after 96h incubation. It counts as functional. The method in brief:
as §2

The test system of assay [4] is Bacillus subtilis. Nature of the assay: Antimicrobial activity against Bacillus subtilis after 96h incubation. It counts as functional. The method in brief: as §2
Assay [5] has as its system Candida albicans. Nature of the assay: Antimicrobial activity against Candida albicans after 48 hr incubation. Format: functional. The essentials:
as §2

For assay [6], the system named is Escherichia coli. Nature of the assay: Antimicrobial activity against the Escherichia coli after 96 hr incubation. Format: functional. Also on record: concentration or dose not given beside the values. The essentials:
as §2

For assay [7], the system named is Bacillus subtilis. Briefly: Antimicrobial activity against Bacillus subtilis after 96 hr incubation. Also on record: concentration or dose not given beside the values. It counts as functional. The method in brief: as §2
Assay [8] deals with K562. Briefly: Inhibitory concentration in vitro for cytotoxic activity against K 562 human chronic myelogenous leukemia cells. Format: functional, cell-based. The essentials:
as §1

Assay [9] deals with Schizosaccharomyces pombe. Briefly: (§3) Antimicrobial activity against Schizosaccharomyces pombe after 48 hr incubation. It counts as functional. The essentials: as §2
Assay [10] deals with Schizosaccharomyces pombe. The description is as §3. It counts as functional. Also on record: concentration or dose not given beside the values. The method in brief:
as §2

Assay [11] deals with Staphylococcus aureus. Briefly: The compound was evaluated for anti microbial activity against Staphylococcus aureus after 96 hr incubation. Format: functional. Also on record: concentration or dose not given beside the values. The method in brief: as §2
Assay [12] has as its system Saccharomyces cerevisiae. Briefly: Antimicrobial activity against Saccharomyces cerevisiae after 48 hr incubation. It counts as functional. The method in brief: as §2
The subject of assay [13] is Candida albicans. Nature of the assay: Anti fungal activity against Candida albicans after 48 hr incubation. Also on record: concentration or dose not given beside the values. Format: functional. The method in brief:
as §2

Assay [14] deals with Saccharomyces cerevisiae. Briefly: Compound was evaluated for anti fungal activity against Saccharomyces cerevisiae after 48 hr incubation. It counts as functional. The essentials:
as §2

Assay [15] concerns Schizosaccharomyces pombe. Briefly: The compound was evaluated for antimicrobial activity against Schizosaccharomyces pombe after 48 hr incubation. Format: functional. The method in brief:
as §2

For `Cc1cc(C#CCOC2CCCCO2)cc(=O)o1` (configuration not stated), the IC50 (usually the concentration at which inhibition is half-maximal) in assay [1] worked out at 2.1 µM; in assay [8], 4 µM. Besides, the Inhibition worked out at 17 mm in assay [2]; 30 mm in [3]; 20 mm in [4]; 13 mm in assay [5]; 19.3% in assay [6]; 22.7% in assay [7]. Also, the Inhibition in assay [9] worked out at 18 mm; in [10] it was 20.5%; in assay [11], 34.1%; in [12], 0 mm; in [13], 14.8%.
Consider `CCCCC/C=C/c1cc(C)oc(=O)c1`, for which the IC50 in assay [1] and in [8] was > 50 µM throughout. The Inhibition in assay [2] came to 18 mm; in assay [3], 17 mm; in assay [4], 18 mm; in assay [5] it was 21 mm; in [6], 20.5%; in assay [7] it was 20.5%. Besides, the Inhibition is 34 mm in assay [9]; 38.6% in assay [10]; 19.3% in assay [11]; 0 mm in [12]; 23.9% in [13].
On to `CCCCCC/C=C/c1cc(C)oc(=O)c1`, for which the IC50 in assay [1] and in [8] was > 50 µM each time. In addition, the Inhibition in assay [2] was 20 mm; in [3] it was 18 mm; in assay [4] it was 18 mm; in assay [5] it was 20 mm; in assay [6] it was 22.7%; in [7] it was 20.5%. Besides, the Inhibition in assay [9] was found to be 29 mm; in assay [10], 32.9%; in assay [11] it was 20.5%; in [12] it was 0 mm; in assay [13] it was 22.7%.
As to `CCCCCCCc1cc(C)oc(=O)c1`, the 50% inhibitory concentration (IC50) in assay [1] turned out to be 41.8 µM; in [8] it was 28.7 µM. Further, the Inhibition was found to be 17 mm in assay [2]; 14 mm in assay [3]; 16 mm in assay [4]; 16 mm in assay [5]; 19.3% in assay [6]; 18.2% in assay [7]. Besides, the Inhibition in [14] turned out to be 5.7%; in assay [9] it was 30 mm; in assay [11], 15.9%; in assay [12], 5 mm; in assay [13], 18.2%; in assay [15] it was 34.1%.
In the case of `CCCC#Cc1cc(C)oc(=O)c1`, the 50% inhibitory concentration (IC50) was 4.8 µM in assay [1] and 17.8 µM in [8]. For the same compound, the Inhibition came to 22 mm in [2]; 21 mm in assay [3]; 18 mm in assay [4]; 11 mm in [5]; 25% in [6]; 20.5% in assay [7]. In addition, the Inhibition stood at 29 mm in [9]; 32.9% in assay [10]; 23.9% in assay [11]; 0 mm in assay [12]; 12.5% in assay [13].
As to `CCc1cc(C)oc(=O)c1`, the half-inhibitory concentration (IC50) in [1] and in [8] was > 50 µM each time. In addition, the Inhibition came out at 21 mm in assay [2]; 0 mm in assay [3]; 0 mm in assay [4]; 0 mm in assay [5]; 23.8% in assay [6]; 0 mm in assay [12]. In assay [15], this compound gave an Inhibition of 0 radii mm-1.
In the case of `CCCCCC#Cc1cc(C)oc(=O)c1`, the IC50 came out at 2.9 µM in assay [1] and 11.1 µM in assay [8]. Besides, the Inhibition worked out at 19 mm in [2]; 21 mm in assay [3]; 19 mm in assay [4]; 22 mm in assay [5]; 21.6% in [6]; 21.6% in [7]. The Inhibition in [9] is reported as 50 mm; in [10], 56.8%; in assay [11], 23.9%; in assay [12], 0 mm; in [13], 25%.
As to `C#Cc1cc(C)oc(=O)c1`, the half-inhibitory concentration (IC50) in [1] was found to be 3.1 µM; in [8], 2 µM. The Inhibition in assay [2] is listed as 16 mm; in assay [3], 30 mm; in assay [4], 17 mm; in assay [5], 36 mm; in assay [6] it was 18.2%; in assay [7], 19.3%. Moreover, the Inhibition in assay [14] stood at 45.4%; in [9], 40 mm; in assay [10], 45.5%; in assay [11], 34.1%; in assay [12] it was 40 mm; in assay [13] it was 40.9%.

The values are drawn from ChEMBL document CHEMBL1135862, “Bioactive 4-substituted-6-methyl-2-pyrones with promising cytotoxicity against A2780 and K562 cell lines” (Bioorg Med Chem Lett, 2002).
